Assay outcomes from PubChem.
A selection: hits, their analogues and other compounds. The true share with any hit is near 3.5%.
FLuc inhib CS – inhibits firefly luciferase, flagging false hits in luciferase inhibition screens. ATPLite firefly luciferase biochemical luminescence, 10 min. P08659. AID 1006. inhibition, % at 10 µM. hit rate 1.5% among 200,000;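 active means inhibition above about 50% when tested at 10 µM, limit read from the data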
Target sequence (P08659 whole entry, looked up): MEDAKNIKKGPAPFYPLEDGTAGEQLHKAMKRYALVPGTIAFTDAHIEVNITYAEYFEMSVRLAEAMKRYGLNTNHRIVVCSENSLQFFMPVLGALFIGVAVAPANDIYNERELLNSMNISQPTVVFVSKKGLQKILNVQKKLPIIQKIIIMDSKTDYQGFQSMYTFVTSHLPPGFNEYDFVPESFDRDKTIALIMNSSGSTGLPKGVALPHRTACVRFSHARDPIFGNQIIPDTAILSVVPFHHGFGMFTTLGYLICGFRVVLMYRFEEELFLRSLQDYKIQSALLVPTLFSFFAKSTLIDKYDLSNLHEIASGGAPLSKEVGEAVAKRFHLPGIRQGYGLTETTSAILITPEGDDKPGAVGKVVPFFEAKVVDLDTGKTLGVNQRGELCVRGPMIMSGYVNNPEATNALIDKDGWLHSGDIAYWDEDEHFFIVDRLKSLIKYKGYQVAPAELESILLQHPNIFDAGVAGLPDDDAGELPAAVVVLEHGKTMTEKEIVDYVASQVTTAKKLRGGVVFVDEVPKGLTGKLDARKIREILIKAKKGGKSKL
STAT1 act – STAT1 signaling activation; NIH 3T3 STAT1-luciferase reporter, IFN-gamma, luminescence; 100% = IFN-gamma alone, no compound; activation (% of control), % at 5.5 µM; hit rate 2.6% among 200,000; AID 932;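 active means activation above the screen-wide mean activation plus 3 SD, cut at about 130% in these data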;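 further: raw ratio to IFN-gamma control signal so 100% means no change and 0% no light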
APP 5'UTR act – activates APP 5'UTR luciferase reporter; AID 1276; activation, % at 2 µM; hit rate 1% among 190,000; SH-SY5Y APP 5'UTR luciferase reporter, luminescence; zero percent = DMSO vehicle wells;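 active means activation above a set limit, based on mean plus 3 SD of controls, cut at about 140% in these data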
Pf gametocyte – kills late stage P. falciparum gametocytes | P. falciparum stage V gametocytes, ATP luminescence, 24 h | inhibition, % at 10.9 µM | hit rate 0.065% among 150,000;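 active means inhibition above the mean plus 3 SD of compounds within the control limits, set per campaign, cut at about 38% in these data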;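 further: 0% = DMSO wells and 100% = medium only without gametocytes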
FLuc stim CS – firefly luciferase counter-screen for stimulation assays; P08659; ATPlite luciferase biochemical, luminescence, 10 min; 0 = ATP-free wells, 1 = DMSO control; activation factor at 10 µM; 200,000 tested, under 10 active; AID 1027;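 active means luciferase activation factor, scaled between plate controls, of at least 2 with compound at 10 µM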
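System: luciferase plus luciferin reagent, cell-free; medium: PBS as buffer for the ATP substrate; dosing: test compounds dosed from 2 mM stocks in 100% DMSO; timing: 10 min post-reagent at room temperature; measured by: luminescence measurement of luciferase light output; evaluation: luciferase activation, seen as luminescence increase over controls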
NF-kB expr up – NF-kB expression increase, human neuronal cells. NF-kB reporter expression; active compounds read high. fold change at 12.5 µM. AID 1239. hit rate 1.6% among 190,000; in the data active means fold change above about 3.3
* hit, by the source's call; · = not tested or not shown.

SMILES	FLuc inhib CS	STAT1 act	APP 5'UTR act	Pf gametocyte	FLuc stim CS	NF-kB expr up
Cc1ccc(O)c(N=CC2=C(O)c3ccccc3C2=O)c1	32	122	11	·	0.7	4.2*
CCn1nc2cc(C(=O)NCCc3cccs3)ccc2c1OC	32	133*	131	31	0.7	4*
Nc1nc(-c2c[nH]c3ccccc23)cs1	-9	93	13	·	1.1	0.42
Cc1ccc(NC(=O)n2ccc(-c3ccc(-n4ccnc4)cc3)n2)cc1	27	135*	97	-6	0.7	2.3
Cc1ccsc1/C=C1\CCc2ccccc2C1=O	92*	71	138*	·	0.1	3.5*
COc1ccc2c(c1)CC/C(=C\Nc1ccc3c(c1)OCO3)C2=O	68*	130*	31	-8	0.3	3.8*
NC(=O)c1ccsc1NC(=O)C1CCCCC1	-6	101	4	·	1.1	1.4
O=C(Cn1cnc2ccccc2c1=O)Nc1ccc2c(c1)OCCO2	32	130*	94	25	0.7	1.1
Cc1c(C(=O)O)cnc2cc(-c3ccc(Cl)cc3)nn12	56*	108	0	·	0.4	2.2
CCOc1ccc2nc(NC(=O)c3ccoc3C)sc2c1	58*	71	168*	·	0.4	3.5*
Cc1ccc(-c2nnc(CSc3nc4cc5c(cc4cc3C)OCO5)o2)cc1	-4	102	15	·	1	4*
O=C(CN(c1ccc2c(c1)OCCO2)S(=O)(=O)c1ccccc1)N1CCN(Cc2ccccc2)CC1	-6	104	11	·	1.1	0.66
CCN1C(=O)CSc2ccc(C(=O)NCc3ccc(OC)cc3)cc21	-4	93	·	-6	1	0.9
COc1cc(C(=O)NCCc2cn3ccccc3n2)cc(OC)c1OC	-4	100	6	·	1	1.1
CCCOC(=O)N[C@@H]1C(=O)N2C(C(=O)OCCC)=C(C)CS[C@H]12	·	·	·	18	·	·
Cc1nn2c(-c3ccncc3)ccnc2c1Br	2	105	23	19	1	1.2
CC(C)c1onc(C(=O)N2CCC(C(N)=O)CC2)c1[N+](=O)[O-]	·	·	·	16	·	·
CCOc1ccc2nc(NC(=O)Cc3cccs3)sc2c1	9	129*	47	·	0.9	2.2
COc1cc(C=C2C(=O)c3ccccc3C2=O)ccc1O	·	·	·	-9	·	·
Cn1cc([N+](=O)[O-])c(C(=O)Nc2ccc(-c3nc4ccccc4[nH]3)cc2)n1	20	115	51	-8	0.8	9.5*
Cc1ccccc1-c1nc(-c2ccccn2)no1	95*	29	91	·	0	1.2
COc1ccc(NC(=O)/C=C/c2ccccc2)c([N+](=O)[O-])c1	11	147*	76	19	0.9	1.4
CCCCN=C1NN=C(c2ccc(C)c(C)c2)CS1	6	125	31	2	0.9	1.6
CCC(=O)NC(=S)Nc1ccc2oc(-c3ccc(OC)cc3)nc2c1	1	125	137*	·	1	1.8
C/C(=N\NC(=O)c1ccc(Cl)c(Cl)c1)c1ccc(Br)s1	-1	108	-52	·	1	1.1
SMILES	FLuc inhib CS	STAT1 act	APP 5'UTR act	Pf gametocyte	FLuc stim CS	NF-kB expr up
O=C(Nc1cccc([N+](=O)[O-])c1)c1ccc2c(c1)OCCO2	43	139*	91	-14	0.6	2.4
O=C(COc1ccccc1)Nc1ccccc1Cl	19	132*	70	2	0.8	1.6
Cc1ccc(OCCNC(=O)CCc2ccccc2)cc1C	·	·	·	-18	·	·
Cc1occc1C(=O)Nc1ccc(OCc2ccccc2)cc1	22	129*	119	22	0.8	3.3
COc1ccc(Nc2n[nH]c(C)c2[N+](=O)[O-])cc1	9	121	35	6	0.9	4.8*
O=C(O)CSCC(=O)NCc1cccc(C(F)(F)F)c1	-8	105	12	-3	1.1	1.2
COc1ccc(C(=O)N/N=C/c2cccc3cccnc23)cc1	59*	99	19	·	0.4	1.1
O=[N+]([O-])c1ccc2nc(/C=C/c3ccc(Cl)cc3)[nH]c2c1	16	83	136*	·	0.8	0.97
